Rce1 inh: blocks yeast Ras-converting enzyme; Q03530; yeast membranes, quenched prenylated peptide cleavage fluorescence; calls only; actives 0.27% (n = 290,000);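 active = fall in fluorescence gain of 50% or more versus controls, with final raw signal at or below 3038400; inconclusive = same 50% fall but final raw signal above 3038400; inactive = fall in fluorescence gain under 50%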;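 note: plate controls were neutral control wells for no effect and wells lacking membranes for full effect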
Target sequence (Q03530 whole entry, looked up): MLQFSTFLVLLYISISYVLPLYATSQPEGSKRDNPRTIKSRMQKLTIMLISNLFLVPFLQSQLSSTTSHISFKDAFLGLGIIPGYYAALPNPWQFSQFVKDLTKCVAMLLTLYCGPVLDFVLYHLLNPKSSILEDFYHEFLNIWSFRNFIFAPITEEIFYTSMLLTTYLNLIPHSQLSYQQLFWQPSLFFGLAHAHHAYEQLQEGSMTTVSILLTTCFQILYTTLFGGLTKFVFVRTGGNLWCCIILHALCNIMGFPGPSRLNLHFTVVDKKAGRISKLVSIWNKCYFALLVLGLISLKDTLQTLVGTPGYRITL
DSG3 Ab inh: inhibitors of pemphigus antibody binding to human desmoglein-3; P32926; DSG3-coupled beads, scFv-anti-DSG3-GFP binding, flow cytometry; hits give low values; binding (percent of control), % at 10 µM; actives 0.48% (n = 310,000);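 active = binding more than 3 SD below its plate's average and above zero; inconclusive = below that plate limit but binding exactly zero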;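 note: hits lower antibody fragment binding to DSG3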
TbMetRS inhib: Trypanosoma brucei MetRS inhibition; purified T. brucei MetRS, ATP depletion, Kinase-Glo luminescence; inhibition, % at 11.9 µM; actives 0.4% (n = 360,000);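 active = inhibition above a per-plate cutoff of the control wells' mean inhibition plus 3 SD, cut at about 5.5% in these data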;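 note: 0% = DMSO wells median and 100% = median of wells with control inhibitor compound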
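System: purified T. brucei MetRS enzyme / Detection: Kinase-Glo luciferase luminescence reporting remaining unconsumed ATP / Medium: HEPES buffer with MgCl2, KCl, DTT, spermine, BSA, pyrophosphatase / Replication: singlicate, one well per compound / Evaluation: percent inhibition relative to median high and low control wells / Schedule: 2 h aminoacylation at 25 °C after 15 min preincubation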
core dimer inh: HCV core protein dimerization inhibition. TR-FRET GST/Flag-core106 dimerization, 1536-well. actives 0.33% (n = 300,000). inhibition, % at 5 µM. AID 1899;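 active = inhibition above the mean of all tested compounds plus 3 SD, set per screening campaign, cut at about 45% in these data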
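Test system: GST/Flag-tagged HCV core106 proteins; Medium: KF-containing HEPES buffer, pH 7.45, DTT, CHAPS, BSA; Times: compound-protein-antibody incubation 4 h at 22.5 °C; Detection: TR-FRET 671 and 617 nm emission; Benchmarks: wells lacking GST-core106 and wells with excess unlabelled core106.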
NadD block: NadD (S. aureus) enzyme inhibition; purified NadD enzyme, colorimetric absorbance read-out; inhibition, % at 20 µM; actives 0.78% (n = 360,000); in the data active = inhibition above about 26%
Active calls of the source: *; i = inactive; ? = inconclusive; nt = not tested or not shown; + = active, no number. Sampled rows, rich in hits. Any-hit rate of the full collection: about 1.9%.

SMILES	Rce1 inh	DSG3 Ab inh	TbMetRS inhib	core dimer inh	NadD block
O=C(CCn1c(=O)[nH]c2ccccc2c1=O)N1CCN(c2cccc(C(F)(F)F)c2)CC1	i	106.5	-1.2	11.5	2.3
CCN(C(=O)COC(=O)c1cc(-c2ccc(C)o2)nc2ccccc12)C1CCS(=O)(=O)C1 (configuration not stated)	i	100.6	-1.0	9.7	5.1
CC1(C)CC(NCc2ccccc2)=CC(=S)N1	nt	nt	0.1	nt	8.3
O=C(Nc1ccccc1O)c1cccc(S(=O)(=O)Nc2ccccc2O)c1	i	100.4	6.3*	-9.4	-7.3
CC(C)c1c(C(=O)N/N=C/c2ccco2)nnn1-c1nonc1N	i	98.4	0.2	2.4	-5.4
CN(C)c1ccc(/C=C/C=C2/SC(=S)N(c3ccccc3)C2=O)cc1	i	90.3	-1.7	44.4	43.2*
CCN(CC)S(=O)(=O)c1cccc(-c2nnc(SC(C)C(=O)NCCC3=CCCCC3)o2)c1 (configuration not stated)	i	105.5	-0.4	5.2	10.2
CC(Sc1nnc(N)s1)C(=O)NCc1ccc2c(c1)OCO2 (configuration not stated)	nt	80.4	-0.5	nt	1.0
O=C(Nc1cccc(-c2cnc3ccccc3n2)c1)c1ccncc1	i	103.4	-1.2	1.4	-2.2
O=C(CN1CCC(n2nnc3cc(C(F)(F)F)ccc32)CC1)N1CCc2ccccc21	i	81.8*	-0.7	-2.8	0.9
COC(=O)c1ccccc1NC(=O)N1CCN(C/C=C/c2ccccc2)CC1	i	100.8	0.4	-1.5	-4.5
CCCn1c(O)c(N=NC(=O)CNC(=O)Cc2ccc(OC)cc2)c2ccccc21	+	?	-0.4	7.9	-3.5
CCN(CC)c1ccc(Nc2nc(-c3cccnc3)cs2)cc1	i	108.8	0.1	-24.0	-2.3
N#Cc1ccc2sn(-c3ccccc3)c(=O)c2c1	nt	41.2*	-0.9	nt	10.2
O=C(N/N=C/c1ccccn1)c1cc(-c2cccc3ccccc23)n[nH]1	i	107.2	-0.4	5.3	9.2
CCOC(=O)c1ccc2c(c1)C1C=CCC1C(C(=O)OCC)N2 (configuration not stated)	i	92.3	-0.2	54.6*	12.6
NC(=O)c1c(NC(=O)Cn2nc(C(=O)O)c3ccccc3c2=O)sc2c1CCC2	i	104.8	-0.5	3.9	0.9
Cc1ccc(-n2[nH]c(C)c(C=Nc3ccc(S(=O)(=O)Nc4nccs4)cc3)c2=O)cc1	i	nt	nt	-0.4	nt
O=C(Nc1nc2ccccc2[nH]1)c1ccc([N+](=O)[O-])cc1	i	99.8	0.4	2.6	-1.1
O=C(COc1cccnc1[N+](=O)[O-])Nc1cc(S(=O)(=O)N2CCCCC2)ccc1Cl	i	84.8*	-0.5	3.7	7.8
COC(=O)c1sccc1NC(=O)CSc1nnnn1-c1ccccc1C	+	101.8	-0.3	0.1	-7.9
C=CCN1CC(=O)N2C(C)c3[nH]c4ccccc4c3C[C@H]2C1=O (some centres not stated)	i	102.7	0.1	-2.0	4.9
O=c1c(C/C=C/c2ccccc2)c(O)ccn1Cc1ccc(Cl)cc1Cl	i	100.7	4.6	5.5	3.2
O=C(N/N=C/c1ccc(O)c(Br)c1)c1cc2c(ccc3ccccc32)o1	i	77.5*	-0.2	nt	50.2*
O=C(Nc1ccc(C(F)(F)F)cc1-c1ccccc1)c1ccccc1	i	65.4*	-0.6	6.4	2.1
SMILES	Rce1 inh	DSG3 Ab inh	TbMetRS inhib	core dimer inh	NadD block
O=C(O)c1cc(-n2nnnc2SCc2ccccc2F)ccc1Cl	i	74.0*	-0.5	4.9	-6.2
CCCCC1=CC2=C(c3ccco3)C(=O)C(C)(OC(=O)c3ccc(OC)cc3)C(=O)C2=CN1Cc1ccc2c(c1)OCO2 (configuration not stated)	i	99.3	0.4	55.1*	28.4
C=CCn1c(SCC(=O)Nc2sc3c(c2C#N)CCC3)nnc1C1COc2ccccc2O1 (configuration not stated)	i	106.2	-1.0	47.1*	25.4
COc1ccc(CCNC(=O)c2ccc3nc(-c4ccco4)c(-c4ccco4)nc3c2)cc1OC	nt	96.2	-0.6	57.4*	46.7*
O=C(/C=C/c1cccs1)NC(=S)Nc1ccc(S(=O)(=O)Nc2ccccc2C(F)(F)F)cc1	i	110.2	-0.9	40.4	15.5
COCCNC(=O)CSc1ncnc2sc(-c3ccccc3)cc12	i	102.7*	-0.2	1.8	0.5
C=CCn1c(O)c(N=NC(=S)Nc2ccccc2F)c2cc(S(=O)(=O)N3CCOCC3)ccc21	i	94.3	-0.4	12.4	38.3*
COc1ccccc1-n1c(-c2ccccc2)c[nH]c1=S	+	95.0	-0.2	nt	8.2
N#CC(=C=[N-])c1nc2ccccc2nc1-[n+]1cccc(NC(=O)c2ccccc2)c1	i	102.1	-0.2	-4.8	-2.0
CCn1ncc(Br)c1C(=O)Nc1cc(C)on1	i	100.0	-0.1	nt	-1.9
O=C(Nc1ccc(F)cc1F)c1ccccc1NC(=O)C1CC=CCC1C(=O)O (configuration not stated)	i	nt	-0.5	-4.8	-2.5
Cn1nc(-c2ccc(Cl)cc2)nc2c(=O)n(C)c(=O)nc1-2	i	nt	nt	68.0*	nt
Nc1c(C(=O)NCCN2CCOCC2)c2nc3ccccc3nc2n1-c1cccc(F)c1	+	108.2	-0.9	-3.6	-2.0
COc1ccccc1/C=C/C=N/NC(=O)CN1CCN(S(=O)(=O)c2ccc(C)cc2)CC1	+	97.3	-0.4	-0.9	10.4
COc1ccc(CCc2nc3ccccc3n2C(CCc2ccccc2)c2nc3ccccc3[nH]2)cc1 (configuration not stated)	nt	nt	3.9	nt	nt
COc1ccc(N(CC(=O)Nc2cccc(C)c2C)S(=O)(=O)c2c(C)n[nH]c2C)cc1	i	97.3	-0.1	-0.1	-0.8
C(=N\Nc1nc2ccccc2[nH]1)/c1ccc2c(c1)OCCO2	i	108.8	3.2	-8.3	-3.9
Cc1cc(NC(=O)c2ccc(S(=O)(=O)N3CCc4ccccc43)cc2)no1	i	92.7	-0.1	72.3*	20.0
CCc1cc2c(=O)oc(-c3ccccc3F)nc2s1	i	78.6*	1.7	2.9	-10.6
C=CCn1c(O)c(N=NC(=O)CNC(=O)/C=C/c2ccco2)c2ccccc21	i	83.7	-0.2	49.0*	15.7
CCOc1ccc(C2Nc3ccc4ccccc4c3-c3c2c(=O)oc2ccccc32)cc1 (configuration not stated)	i	103.5	-1.4	9.5	12.0
C=CCn1c(=O)c2ccccc2n2c(SCC(=O)N(C)C)nnc12	i	103.4	-1.0	nt	-2.7
CC1=Nc2nc(N3CCCCCC3)c(C#N)c3c4c(nc(c23)N1)N(c1ccc2ccccc2c1)C(=O)C4	i	88.2	0.0	-13.5	55.0*
CCCCN(CC)S(=O)(=O)c1ccc(C(=O)N=c2sc3cc(NC(C)=O)ccc3n2C)cc1	i	141.2	-1.4	5.4	-3.0
O=C1N/C(=N/NC(=O)c2cccc3ccccc23)S/C1=C\c1ccccc1OCc1ccccc1	nt	nt	0.1	nt	82.0*
Cc1cnc(NS(=O)(=O)c2ccccc2)c(C)n1	i	66.3*	0.0	3.0	-3.0
